Assay results from ChEMBL document CHEMBL1122293, “Synthesis, evaluation of chemical reactivity, and murine antineoplastic activity of 2-hydroxy-5-(3,4-dichlorophenyl)-6,7-bis(hydroxymethyl)-2,3-dihydro-1H- pyrrolizine bis(2-propylcarbamate) and 2-acyloxy derivatives as potential water-soluble prodrugs” (J Med Chem, 1983).
Values after ≈ are worked out from the molar mass of the structure shown.

Tests used:
B16 [1] = test: No. of cures on day 60 at 10 mg/kg (ip) against B16 melanocarcinoma in mice; format: functional, Mus musculus
How it was run: (§1)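 Female BDF1 mice given ip 0.5 mL of tumor brei (1.0 g tissue per 10 mL). Nine daily ip doses beginning 24 h later, as Klucel suspensions or a water/Tween-80 suspension. Acute toxicity scored day 5; survival read day 60. Cures counted per 10-animal group at day 60; weight difference reported as treated minus control (g).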

B16 [2] = test: No. of cures on day 60 at 20 mg/kg (ip) against B16 melanocarcinoma in mice; format: functional, Mus musculus; how it was run: as §1
B16 [3] = test: No. of cures on day 60 at 40 mg/kg (ip) against B16 melanocarcinoma in mice; format: functional, Mus musculus; how it was run: as §1
B16 [4] = test: No. of cures on day 60 at 5 mg/kg (ip) against B16 melanocarcinoma in mice; format: functional, Mus musculus; how it was run: as §1
B16 [5] = test: No. of cures on day 60 at 80 mg/kg (ip) against B16 melanocarcinoma in mice; format: functional, Mus musculus; how it was run: as §1
B16 [6] = test: Median survival time of test animals compared to controls at 10 mg/kg (ip) against B16 melanocarcinoma in mice; format: functional, Mus musculus
How it was run: (§2)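 Female BDF1 mice received B16 tumor brei ip (0.5 mL of 1.0 g tissue per 10 mL). From 24 h later they got nine daily ip doses, suspended in Klucel or water/Tween-80. Acute toxicity was assessed on day 5 and survival was evaluated on day 60. The value is median survival as % T/C, with 10 mice per group and a positive control run in parallel.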

B16 [7] = test: Median survival time of test animals compared to controls at 20 mg/kg (ip) against B16 melanocarcinoma in mice; format: functional, Mus musculus; how it was run: as §2
B16 [8] = test: Median survival time of test animals compared to controls at 40 mg/kg (ip) against B16 melanocarcinoma in mice; format: functional, Mus musculus; how it was run: as §2
B16 [9] = test: Median survival time of test animals compared to controls at 5 mg/kg (ip) against B16 melanocarcinoma in mice; format: functional, Mus musculus; how it was run: as §2
B16 [10] = test: Median survival time of test animals compared to controls at 80 mg/kg (ip) against B16 melanocarcinoma in mice; format: functional, Mus musculus; how it was run: as §2
B16 [11] = test: Weight difference at 10 mg/kg (ip)against B16 melanocarcinoma in mice; format: functional, Mus musculus; how it was run: as §1
B16 [12] = test: Weight difference at 20 mg/kg (ip) against B16 melanocarcinoma in mice; format: functional, Mus musculus; how it was run: as §1
B16 [13] = test: Weight difference at 40 mg/kg (ip)against B16 melanocarcinoma in mice; format: functional, Mus musculus; how it was run: as §1
B16 [14] = test: Weight difference at 5 mg/kg (ip)against B16 melanocarcinoma in mice; format: functional, Mus musculus; how it was run: as §1
B16 [15] = test: Weight difference at 80 mg/kg (ip) against B16 melanocarcinoma in mice; format: functional, Mus musculus; how it was run: as §1
P388 [16] = test: Weight difference at 50 mg/kg (ip)against P388 Lymphocytic Leukemia in mice; format: functional, Mus musculus
How it was run: (§3)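 Male CDF1 mice given 6×10^6 leukemia cells ip. Five daily ip doses beginning 24 h later, as Klucel suspension or aqueous solution. Acute toxicity on day 5; survival assessed on day 30. Weight difference reported as treated minus control (g).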

P388 [17] = test: Weight difference at 6.25 mg/kg (ip)against P388 Lymphocytic Leukemia in mice; format: functional, Mus musculus; how it was run: as §3
P388 [18] = test: Median survival time of test animals compared to controls at 100 mg/kg (ip) against P388 Lymphocytic Leukemia in mice; format: functional, Mus musculus
How it was run: (§4)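 P388 leukemia cells were inoculated ip into male CDF1 mice. Treatment began 24 h later, given ip as five daily doses, either as a Klucel (hydroxypropylcellulose) suspension or as an aqueous solution. Acute toxicity was assessed on day 5 and results were read on day 30. The value is median survival of treated versus control mice, as % T/C.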

P388 [19] = test: Median survival time of test animals compared to controls at 12.5 mg/kg (ip) against P388 Lymphocytic Leukemia in mice; format: functional, Mus musculus
How it was run: (§5)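 P388 leukemia cells inoculated ip into male CDF1 mice; ip treatment started 24 h later, five daily doses, as Klucel (hydroxypropylcellulose) suspension or aqueous solution. Acute toxicity on day 5. Day-30 median survival of treated versus control mice expressed as % T/C. Weight difference is treated minus control, in grams.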

P388 [20] = test: Median survival time of test animals compared to controls at 25 mg/kg (ip) against P388 Lymphocytic Leukemia in mice; format: functional, Mus musculus; how it was run: as §4
P388 [21] = test: Median survival time of test animals compared to controls at 50 mg/kg (ip) against P388 Lymphocytic Leukemia in mice; format: functional, Mus musculus; how it was run: as §4
P388 [22] = test: Median survival time of test animals compared to controls at 6.25 mg/kg (ip) against P388 Lymphocytic Leukemia in mice; format: functional, Mus musculus; how it was run: as §4
P388 [23] = test: Log of the tumor cell population at the end of treatment at 100 mg/kg (ip) against P388 Lymphocytic Leukemia in mice; format: functional, Mus musculus
P388 [24] = test: Log of the tumor cell population at the end of treatment at 12.5 mg/kg (ip) against P388 Lymphocytic Leukemia in mice; format: functional, Mus musculus
P388 [25] = test: Log of the tumor cell population at the end of treatment at 25 mg/kg (ip) against P388 Lymphocytic Leukemia in mice; format: functional, Mus musculus
P388 [26] = test: Log of the tumor cell population at the end of treatment at 50 mg/kg (ip) against P388 Lymphocytic Leukemia in mice; format: functional, Mus musculus
P388 [27] = test: Log of the tumor cell population at the end of treatment at 6.25 mg/kg (ip) against P388 Lymphocytic Leukemia in mice; format: functional, Mus musculus
P388 [28] = test: Weight difference at 25 mg/kg (ip)against P388 Lymphocytic Leukemia in mice; format: functional, Mus musculus; how it was run: as §3
P388 [29] = test: Weight difference at 100 mg/kg (ip)against P388 Lymphocytic Leukemia in mice; format: functional, Mus musculus; how it was run: as §3
P388 [30] = test: Weight difference at 12.5 mg/kg (ip)against P388 Lymphocytic Leukemia in mice; format: functional, Mus musculus; how it was run: as §5
[31] = Water solubility of the compound; format: ADME; conditions: read-out: S
How it was run: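 Excess bis(carbamate) (30-60 mg) in 2 mL distilled water, vortexed 10 min, filtered through Teflon wool and diluted. UV absorbance read at 291 nm. Concentration from a linear Beer's law calibration made with a salt standard (r = 0.998).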

P388 [32] = test: Weight difference at 80 mg/kg (ip)against P388 Lymphocytic Leukemia in mice; format: functional, Mus musculus
How it was run: (§6)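 Male CDF1 mice inoculated ip with P388 leukemia cells. Nine daily ip doses beginning 24 h later, as suspensions in Klucel or water. Acute toxicity evaluated day 5. Weight difference reported as treated minus control (g).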

P388 [33] = test: Median survival time of test animals compared to controls at 10 mg/kg (ip) against P388 Lymphocytic Leukemia in mice; format: functional, Mus musculus
How it was run: (§7)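 P388 leukemia cells were given ip to male CDF1 mice. Dosing started 24 h later: nine daily ip doses given as suspensions in Klucel (hydroxypropylcellulose) or in water. Toxicity day was day 5 and evaluation was on day 30. The value is % T/C of median survival time against untreated controls, with a parallel positive-control arm.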

P388 [34] = test: Median survival time of test animals compared to controls at 2.5 mg/kg (ip) against P388 Lymphocytic Leukemia in mice; format: functional, Mus musculus
How it was run: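 P388 leukemia cells given ip to male CDF1 mice; ip dosing began 24 h later, nine daily doses, as suspensions in Klucel (hydroxypropylcellulose) or water. Acute toxicity checked on day 5. Survival read on day 30 as median survival time of treated versus control mice (% T/C). Weight difference is treated minus control, in grams.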

P388 [35] = test: Median survival time of test animals compared to controls at 20 mg/kg (ip) against P388 Lymphocytic Leukemia in mice; format: functional, Mus musculus; how it was run: as §7
P388 [36] = test: Median survival time of test animals compared to controls at 40 mg/kg (ip) against P388 Lymphocytic Leukemia in mice; format: functional, Mus musculus; how it was run: as §7
P388 [37] = test: Median survival time of test animals compared to controls at 5 mg/kg (ip) against P388 Lymphocytic Leukemia in mice; format: functional, Mus musculus; how it was run: as §7
P388 [38] = test: Median survival time of test animals compared to controls at 80 mg/kg (ip) against P388 Lymphocytic Leukemia in mice; format: functional, Mus musculus; how it was run: as §7
P388 [39] = test: Log of the tumor cell population at the end of treatment at 10 mg/kg (ip) against P388 Lymphocytic Leukemia in mice; format: functional, Mus musculus
P388 [40] = test: Log of the tumor cell population at the end of treatment at 20 mg/kg (ip) against P388 Lymphocytic Leukemia in mice; format: functional, Mus musculus
P388 [41] = test: Log of the tumor cell population at the end of treatment at 40 mg/kg (ip) against P388 Lymphocytic Leukemia in mice; format: functional, Mus musculus
P388 [42] = test: Log of the tumor cell population at the end of treatment at 5 mg/kg (ip) against P388 Lymphocytic Leukemia in mice; format: functional, Mus musculus
P388 [43] = test: Log of the tumor cell population at the end of treatment at 80 mg/kg (ip) against P388 Lymphocytic Leukemia in mice; format: functional, Mus musculus
P388 [44] = test: Weight difference at 5 mg/kg (ip)against P388 Lymphocytic Leukemia in mice; format: functional, Mus musculus; how it was run: as §6
P388 [45] = test: Weight difference at 10 mg/kg (ip)against P388 Lymphocytic Leukemia in mice; format: functional, Mus musculus; how it was run: as §6
P388 [46] = test: Weight difference at 2.5 mg/kg (ip)against P388 Lymphocytic Leukemia in mice; format: functional, Mus musculus; how it was run: as §6
P388 [47] = test: Weight difference at 20 mg/kg (ip)against P388 Lymphocytic Leukemia in mice; format: functional, Mus musculus; how it was run: as §6
P388 [48] = test: Weight difference at 40 mg/kg (ip)against P388 Lymphocytic Leukemia in mice; format: functional, Mus musculus; how it was run: as §6

Structure (SMILES)	Weight change (P388 [16]) [g]	Weight change (P388 [17]) [g]	T/C (P388 [18]) [%]	T/C (P388 [19]) [%]	T/C (P388 [20]) [%]	T/C (P388 [21]) [%]	T/C (P388 [22]) [%]	Log cell kill (P388 [23])	Log cell kill (P388 [24])	Log cell kill (P388 [25])	Log cell kill (P388 [26])	Log cell kill (P388 [27])	Weight change (P388 [28]) [g]	Weight change (P388 [29]) [g]	Weight change (P388 [30]) [g]	solubility [31] [µM]	half-life (Half life was determined) [min]	other results
CC(C)NC(=O)OCc1c(COC(=O)NC(C)C)c(-c2ccc(Cl)c(Cl)c2)n2c1CC(O)C2 (configuration not stated)	-5.6	-2.1	166	147	145	150	140	2.16	0.62	0.46	0.85	0.08	-3.8	-6.3	-2.7	40.2 (≈ 20 µg/mL)	31	Cures (B16 [1]): 0; Cures (B16 [2]): 0; Cures (B16 [3]): 4; Cures (B16 [4]): 0; Cures (B16 [5]): 0; T/C (B16 [6]): 143%; T/C (B16 [7]): 196%; T/C (B16 [8]): 223%; T/C (B16 [9]): 129%; T/C (B16 [10]): 101%; Weight change (B16 [11]): 0.2 g; Weight change (B16 [12]): 0 g; Weight change (B16 [13]): -0.9 g; Weight change (B16 [14]): 0.1 g; Weight change (B16 [15]): -2.4 g
CC(C)NC(=O)OCc1c(COC(=O)NC(C)C)c(-c2ccc(Cl)c(Cl)c2)n2c1CCC2	-5.3	-2.8	110	160	179	205	164	-1.4	1.7	3.16	5.25	2.01	-3.9	-5.6	-3.4	1.26 (≈ 0.608 µg/mL)	13	Weight change (P388 [32]): -4 g; T/C (P388 [33]): 141%; Log cell kill (P388 [34]): -1.52; T/C (P388 [34]): 135%; T/C (P388 [35]): 144%; T/C (P388 [36]): 155%; T/C (P388 [37]): 127%; T/C (P388 [38]): 126%; Log cell kill (P388 [39]): -1.44; Log cell kill (P388 [40]): -1.41; Log cell kill (P388 [41]): -1.25; Log cell kill (P388 [42]): -1.63; Log cell kill (P388 [43]): -1.64; Weight change (P388 [44]): -0.8 g; Weight change (P388 [45]): -0.7 g; Weight change (P388 [46]): -0.5 g; Weight change (P388 [47]): -1.8 g; Weight change (P388 [48]): -2.6 g
